# Data from publication PMC9924264 (Journal of Medicinal Chemistry, 2023).
# Key:
# [1] = target: T1, BMPR2 kinase domain (Homo sapiens, UniProt Q13873); assay: BMPR2 Kinase-Glo kinase inhibition assay; assay type: biochemical; conditions: for fold loss of BMPR2 potency: compared to parent CDD-1115 (CDD-1280: relative to CDD-1281)
# T1 sequence (Q13873 188-517): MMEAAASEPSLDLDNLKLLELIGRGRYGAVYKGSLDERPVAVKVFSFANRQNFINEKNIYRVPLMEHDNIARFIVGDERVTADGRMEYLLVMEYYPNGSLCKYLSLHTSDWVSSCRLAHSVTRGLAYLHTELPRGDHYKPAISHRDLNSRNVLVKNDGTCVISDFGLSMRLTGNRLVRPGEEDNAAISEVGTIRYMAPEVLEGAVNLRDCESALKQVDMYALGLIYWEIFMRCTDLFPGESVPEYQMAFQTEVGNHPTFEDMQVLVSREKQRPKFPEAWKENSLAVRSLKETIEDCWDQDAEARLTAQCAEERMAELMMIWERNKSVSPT
# Procedure, shortened: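 Recombinant human BMPR2 kinase domain (aa188-517, C-terminal His-tag) expressed in E. coli and purified by affinity, anion-exchange and size-exclusion chromatography. Substrate-free ATPase end-point assay: 10 μM ATP, 0.02% Tween-20, kinase buffer, 30 min at 30 °C. Enzyme level optimized for linear initial velocity. Leftover ATP read by luciferase luminescence, with no-kinase controls. Kiapp from modified Morrison equation fit to normalized fractional activity, no inhibition mode assumed.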
# [2] = target: WNK2 (Homo sapiens, UniProt Q9Y3S1); assay: ThermoFisher Kd Elect screening; assay type: binding
# [3] = system: pSMAD1/5 in human umbilical vein endothelial cells (HUVECs); assay: pSMAD1/5 Western blot, BMP9-stimulated HUVECs; assay type: cell-based; conditions: 25 μM, 30 min pretreatment, 0.5 ng/mL BMP9 15 min
# Procedure, shortened: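 HUVECs, about 3 × 10^5 per well, starved overnight in Kaighn's F-12 with 0.5% FBS and 30 μg/mL endothelial cell growth supplement. Pretreated with inhibitors for 30 min, then given 0.5 ng/mL BMP9 for 15 min. Lysed with protease and phosphatase inhibitors. SDS-PAGE immunoblot for pSMAD1/5, SMAD1, SMAD5 and GAPDH, with densitometry. n = 3 biological replicates; one-way ANOVA with Tukey post hoc test.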
# [4] = target: WNK1 (Homo sapiens, UniProt Q9H4A3); assay: ThermoFisher Kd Elect screening; assay type: binding
# Sequence of WNK1 (Q9H4A3 whole entry): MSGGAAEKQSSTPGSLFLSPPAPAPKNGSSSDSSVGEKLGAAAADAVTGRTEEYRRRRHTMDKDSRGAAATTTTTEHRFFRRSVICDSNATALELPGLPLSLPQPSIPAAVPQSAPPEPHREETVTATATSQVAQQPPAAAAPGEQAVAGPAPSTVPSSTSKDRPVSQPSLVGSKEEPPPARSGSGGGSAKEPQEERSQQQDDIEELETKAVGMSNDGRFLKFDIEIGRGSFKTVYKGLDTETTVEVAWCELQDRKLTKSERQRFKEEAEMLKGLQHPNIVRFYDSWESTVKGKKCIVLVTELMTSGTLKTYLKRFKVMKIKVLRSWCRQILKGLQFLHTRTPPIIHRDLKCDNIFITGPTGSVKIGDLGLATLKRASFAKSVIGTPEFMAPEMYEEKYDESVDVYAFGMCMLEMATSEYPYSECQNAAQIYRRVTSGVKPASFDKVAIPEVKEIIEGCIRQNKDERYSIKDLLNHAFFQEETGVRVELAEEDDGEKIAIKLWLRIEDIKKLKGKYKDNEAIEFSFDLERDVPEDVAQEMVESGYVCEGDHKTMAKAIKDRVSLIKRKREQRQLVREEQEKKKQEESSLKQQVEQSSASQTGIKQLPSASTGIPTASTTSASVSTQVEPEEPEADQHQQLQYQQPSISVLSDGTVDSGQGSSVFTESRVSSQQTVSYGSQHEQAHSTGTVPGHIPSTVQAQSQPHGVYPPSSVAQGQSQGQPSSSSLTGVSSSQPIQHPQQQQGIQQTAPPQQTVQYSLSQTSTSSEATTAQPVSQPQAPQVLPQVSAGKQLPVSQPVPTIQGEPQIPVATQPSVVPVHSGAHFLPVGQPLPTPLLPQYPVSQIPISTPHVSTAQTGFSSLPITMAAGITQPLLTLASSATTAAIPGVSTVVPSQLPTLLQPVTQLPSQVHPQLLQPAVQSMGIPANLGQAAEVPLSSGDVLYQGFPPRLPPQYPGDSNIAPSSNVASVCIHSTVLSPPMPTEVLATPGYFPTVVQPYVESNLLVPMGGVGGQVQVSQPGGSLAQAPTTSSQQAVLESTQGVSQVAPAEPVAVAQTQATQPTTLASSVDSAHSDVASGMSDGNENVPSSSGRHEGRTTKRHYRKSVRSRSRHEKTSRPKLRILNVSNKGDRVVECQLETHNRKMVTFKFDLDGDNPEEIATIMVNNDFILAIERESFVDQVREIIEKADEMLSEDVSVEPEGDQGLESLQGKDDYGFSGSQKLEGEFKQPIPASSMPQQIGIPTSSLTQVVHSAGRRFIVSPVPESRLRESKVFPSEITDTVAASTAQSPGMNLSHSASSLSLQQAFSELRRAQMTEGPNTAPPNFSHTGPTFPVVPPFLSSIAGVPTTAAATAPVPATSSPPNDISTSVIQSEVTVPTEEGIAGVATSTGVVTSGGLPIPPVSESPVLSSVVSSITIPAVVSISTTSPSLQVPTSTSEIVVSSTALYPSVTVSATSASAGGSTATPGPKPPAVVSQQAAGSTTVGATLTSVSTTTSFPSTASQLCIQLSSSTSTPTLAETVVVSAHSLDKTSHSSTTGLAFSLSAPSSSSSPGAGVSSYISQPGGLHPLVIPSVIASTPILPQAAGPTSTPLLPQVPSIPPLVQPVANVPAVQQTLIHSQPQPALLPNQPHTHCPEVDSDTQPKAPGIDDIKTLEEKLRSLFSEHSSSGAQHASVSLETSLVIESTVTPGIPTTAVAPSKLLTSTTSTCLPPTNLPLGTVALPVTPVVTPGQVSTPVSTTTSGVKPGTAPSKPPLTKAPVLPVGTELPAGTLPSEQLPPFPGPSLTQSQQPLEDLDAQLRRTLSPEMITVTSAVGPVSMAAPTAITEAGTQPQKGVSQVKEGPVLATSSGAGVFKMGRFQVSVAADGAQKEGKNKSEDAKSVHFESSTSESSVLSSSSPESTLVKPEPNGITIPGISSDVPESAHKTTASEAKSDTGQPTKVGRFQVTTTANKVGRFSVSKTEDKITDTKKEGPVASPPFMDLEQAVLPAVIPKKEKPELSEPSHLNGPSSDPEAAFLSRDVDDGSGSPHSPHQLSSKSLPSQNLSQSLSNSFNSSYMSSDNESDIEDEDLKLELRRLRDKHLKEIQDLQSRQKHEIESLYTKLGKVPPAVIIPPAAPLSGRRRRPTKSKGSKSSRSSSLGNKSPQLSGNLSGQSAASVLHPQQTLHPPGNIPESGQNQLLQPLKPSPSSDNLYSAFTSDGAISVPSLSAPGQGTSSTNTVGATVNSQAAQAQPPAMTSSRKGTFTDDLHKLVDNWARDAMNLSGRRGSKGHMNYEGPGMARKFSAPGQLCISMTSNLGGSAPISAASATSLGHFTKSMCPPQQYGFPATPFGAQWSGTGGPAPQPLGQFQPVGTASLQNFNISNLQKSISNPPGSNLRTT
# [5] = target: T2, ACVR1B (ALK4) (Homo sapiens, UniProt P36896); assay: ThermoFisher SelectScreen Z’-LYTE assay; assay type: biochemical; conditions: N/A = not active
# T2 sequence (P36896 24-505): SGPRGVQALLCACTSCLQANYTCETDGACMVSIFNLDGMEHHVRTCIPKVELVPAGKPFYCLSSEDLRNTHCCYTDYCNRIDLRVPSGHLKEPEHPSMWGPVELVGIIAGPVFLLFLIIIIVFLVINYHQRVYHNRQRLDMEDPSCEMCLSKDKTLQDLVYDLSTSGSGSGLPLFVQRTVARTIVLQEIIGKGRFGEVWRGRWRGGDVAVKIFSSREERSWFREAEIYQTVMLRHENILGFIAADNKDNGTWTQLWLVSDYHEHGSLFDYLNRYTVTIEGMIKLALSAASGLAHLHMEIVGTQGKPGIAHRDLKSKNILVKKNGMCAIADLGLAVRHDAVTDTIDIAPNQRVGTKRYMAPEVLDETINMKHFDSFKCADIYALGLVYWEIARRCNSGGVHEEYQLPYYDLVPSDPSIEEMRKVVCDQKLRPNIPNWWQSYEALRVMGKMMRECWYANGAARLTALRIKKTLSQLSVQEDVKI
# [6] = target: ACVR2A (Homo sapiens, UniProt P27037); assay: ThermoFisher SelectScreen LanthaScreen assay; assay type: binding; conditions: N/A = not active
# Sequence of ACVR2A (P27037 20-513): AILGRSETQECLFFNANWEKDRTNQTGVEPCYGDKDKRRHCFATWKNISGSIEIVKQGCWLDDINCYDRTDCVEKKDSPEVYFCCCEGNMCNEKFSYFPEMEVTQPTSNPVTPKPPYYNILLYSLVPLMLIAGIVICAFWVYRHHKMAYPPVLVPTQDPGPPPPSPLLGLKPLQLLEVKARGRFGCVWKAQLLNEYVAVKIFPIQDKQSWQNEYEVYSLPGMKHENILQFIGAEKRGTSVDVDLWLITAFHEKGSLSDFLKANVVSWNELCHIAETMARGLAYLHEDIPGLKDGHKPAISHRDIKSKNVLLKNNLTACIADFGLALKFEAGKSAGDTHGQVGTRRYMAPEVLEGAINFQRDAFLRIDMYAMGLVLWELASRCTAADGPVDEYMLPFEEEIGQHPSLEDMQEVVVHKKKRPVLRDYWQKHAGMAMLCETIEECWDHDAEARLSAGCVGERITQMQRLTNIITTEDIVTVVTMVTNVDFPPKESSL
# Procedure, shortened: (§1)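 Outsourced kinase profiling in TR-FRET binding format, measuring displacement of a tight-binding tracer from the kinase by test compound. IC50 reported.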
# [7] = target: ACVR2B (Homo sapiens, UniProt Q13705); assay: ThermoFisher SelectScreen LanthaScreen assay; assay type: binding; conditions: N/A = not active
# Procedure, shortened: as §1
# [8] = target: BMPR1A (ALK3) (Homo sapiens, UniProt P36894); assay: ThermoFisher SelectScreen LanthaScreen assay; assay type: binding
# Sequence of BMPR1A (ALK3) (P36894 24-532): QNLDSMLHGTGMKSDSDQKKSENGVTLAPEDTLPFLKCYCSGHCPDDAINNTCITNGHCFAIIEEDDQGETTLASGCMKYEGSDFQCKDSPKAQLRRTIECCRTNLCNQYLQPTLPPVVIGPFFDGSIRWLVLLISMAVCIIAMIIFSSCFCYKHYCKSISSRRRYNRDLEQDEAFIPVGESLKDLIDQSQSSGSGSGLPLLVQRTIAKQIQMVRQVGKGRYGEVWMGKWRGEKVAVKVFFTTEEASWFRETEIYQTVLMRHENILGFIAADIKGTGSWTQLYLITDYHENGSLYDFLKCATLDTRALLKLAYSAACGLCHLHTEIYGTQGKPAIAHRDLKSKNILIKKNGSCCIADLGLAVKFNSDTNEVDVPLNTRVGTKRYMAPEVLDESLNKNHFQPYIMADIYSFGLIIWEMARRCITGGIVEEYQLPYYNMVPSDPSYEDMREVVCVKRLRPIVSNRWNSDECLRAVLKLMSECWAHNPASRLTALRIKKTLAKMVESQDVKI
# [9] = target: T3, ACVR1 (ALK2) (Homo sapiens, UniProt Q04771); assay: ThermoFisher SelectScreen LanthaScreen assay; assay type: binding; conditions: ALK2, text
# T3 sequence (Q04771 21-509): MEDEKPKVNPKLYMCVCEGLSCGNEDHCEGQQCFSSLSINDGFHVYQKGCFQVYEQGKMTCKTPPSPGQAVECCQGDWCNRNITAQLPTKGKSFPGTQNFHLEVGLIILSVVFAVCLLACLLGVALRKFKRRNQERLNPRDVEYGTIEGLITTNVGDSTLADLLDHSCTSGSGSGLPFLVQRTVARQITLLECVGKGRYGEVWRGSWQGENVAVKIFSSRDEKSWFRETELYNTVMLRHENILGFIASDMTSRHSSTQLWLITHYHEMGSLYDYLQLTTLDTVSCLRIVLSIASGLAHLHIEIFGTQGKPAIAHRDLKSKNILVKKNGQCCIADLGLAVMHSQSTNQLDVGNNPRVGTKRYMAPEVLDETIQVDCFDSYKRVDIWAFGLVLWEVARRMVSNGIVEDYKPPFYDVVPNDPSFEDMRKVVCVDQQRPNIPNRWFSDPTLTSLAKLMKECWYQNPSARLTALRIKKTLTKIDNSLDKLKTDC
# [10] = target: ACVRL1 (ALK1) (Homo sapiens, UniProt P37023); assay: ThermoFisher SelectScreen LanthaScreen assay; assay type: binding; conditions: ALK1, text
# Sequence of ACVRL1 (ALK1) (P37023 22-503): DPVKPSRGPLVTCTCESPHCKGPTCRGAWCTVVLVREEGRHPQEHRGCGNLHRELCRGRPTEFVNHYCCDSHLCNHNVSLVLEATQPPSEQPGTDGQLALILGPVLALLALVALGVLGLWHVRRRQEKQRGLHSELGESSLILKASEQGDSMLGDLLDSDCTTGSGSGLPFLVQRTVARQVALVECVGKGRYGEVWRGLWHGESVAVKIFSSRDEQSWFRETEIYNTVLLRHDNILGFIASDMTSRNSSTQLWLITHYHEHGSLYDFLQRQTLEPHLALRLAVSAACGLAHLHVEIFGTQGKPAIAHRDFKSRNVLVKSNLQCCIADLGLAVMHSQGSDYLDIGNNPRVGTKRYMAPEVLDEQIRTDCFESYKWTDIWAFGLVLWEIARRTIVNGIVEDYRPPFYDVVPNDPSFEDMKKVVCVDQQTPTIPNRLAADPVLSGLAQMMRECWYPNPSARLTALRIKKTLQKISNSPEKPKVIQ
# [11] = target: BMPR1B (ALK6) (Homo sapiens, UniProt O00238); assay: ThermoFisher SelectScreen LanthaScreen assay; assay type: binding
# Sequence of BMPR1B (ALK6) (O00238 14-502): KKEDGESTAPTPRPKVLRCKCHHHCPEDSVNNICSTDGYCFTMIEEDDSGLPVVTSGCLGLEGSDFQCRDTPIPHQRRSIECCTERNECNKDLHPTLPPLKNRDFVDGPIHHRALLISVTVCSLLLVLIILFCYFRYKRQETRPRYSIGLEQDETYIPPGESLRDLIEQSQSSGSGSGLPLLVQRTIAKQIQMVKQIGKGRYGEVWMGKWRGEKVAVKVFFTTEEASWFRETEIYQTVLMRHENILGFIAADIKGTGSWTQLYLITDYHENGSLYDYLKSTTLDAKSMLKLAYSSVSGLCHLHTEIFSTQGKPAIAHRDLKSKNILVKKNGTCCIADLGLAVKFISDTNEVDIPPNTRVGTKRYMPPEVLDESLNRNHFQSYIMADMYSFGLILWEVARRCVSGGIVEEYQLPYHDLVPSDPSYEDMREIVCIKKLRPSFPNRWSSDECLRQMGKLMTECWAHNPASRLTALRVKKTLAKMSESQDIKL
# [12] = target: T4, TGFBR1 (ALK5) (Homo sapiens, UniProt P36897); assay: ThermoFisher SelectScreen LanthaScreen assay; assay type: binding
# T4 sequence (P36897 34-503): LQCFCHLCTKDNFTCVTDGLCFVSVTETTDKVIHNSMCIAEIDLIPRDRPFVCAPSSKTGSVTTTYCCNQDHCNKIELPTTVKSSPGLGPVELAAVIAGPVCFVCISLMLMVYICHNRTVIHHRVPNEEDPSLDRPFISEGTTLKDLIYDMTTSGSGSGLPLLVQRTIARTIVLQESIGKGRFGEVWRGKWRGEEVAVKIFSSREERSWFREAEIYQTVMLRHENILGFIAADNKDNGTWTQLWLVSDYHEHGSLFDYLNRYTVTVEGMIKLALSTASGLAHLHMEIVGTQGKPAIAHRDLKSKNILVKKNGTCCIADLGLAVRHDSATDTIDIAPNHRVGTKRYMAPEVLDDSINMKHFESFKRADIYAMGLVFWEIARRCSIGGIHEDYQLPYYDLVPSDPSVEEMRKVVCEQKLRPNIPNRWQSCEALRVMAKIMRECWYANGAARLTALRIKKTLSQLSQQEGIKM
# [13] = target: T1, BMPR2 kinase domain; assay: Thermal shift assay; assay type: binding; conditions: 50 μM compound; BMPR2 alone Tm 52.1 °C
# Procedure, shortened: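 Purified BMPR2 kinase domain (1 μg) in 50 mM Tris–HCl pH 7.5, 150 mM NaCl with 50 μM test compound and 5× SYPRO Orange. Heated 20 to 95 °C, fluorescence read every 10 s. Tm taken from the unfolding curve; three technical replicates averaged.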
# [14] = target: TGFBR2 (Homo sapiens, UniProt P37173); assay: ThermoFisher SelectScreen LanthaScreen assay; assay type: binding
# Sequence of TGFBR2 (P37173 23-567): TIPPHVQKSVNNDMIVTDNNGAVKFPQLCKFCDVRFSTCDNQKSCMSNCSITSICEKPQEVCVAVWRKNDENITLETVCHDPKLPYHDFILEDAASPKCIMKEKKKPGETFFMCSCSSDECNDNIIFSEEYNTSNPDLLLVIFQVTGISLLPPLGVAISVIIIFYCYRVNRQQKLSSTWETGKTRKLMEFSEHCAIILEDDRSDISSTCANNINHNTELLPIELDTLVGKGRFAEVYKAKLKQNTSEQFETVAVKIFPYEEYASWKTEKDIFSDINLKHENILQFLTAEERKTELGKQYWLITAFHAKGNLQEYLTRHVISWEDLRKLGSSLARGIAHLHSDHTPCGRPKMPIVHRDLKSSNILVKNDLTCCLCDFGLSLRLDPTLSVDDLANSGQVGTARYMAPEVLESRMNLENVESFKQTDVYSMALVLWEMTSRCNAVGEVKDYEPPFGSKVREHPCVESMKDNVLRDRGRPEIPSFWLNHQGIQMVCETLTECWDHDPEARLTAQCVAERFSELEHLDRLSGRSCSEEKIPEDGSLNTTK
smiles,measurement,setting,value
"CNC(=O)[C@@H]1CC[C@@H](n2c(-c3ccc4cnccc4c3)nc3ccc(C(=O)NCc4ccccc4)cc32)C1 [CDD-1283, N-Benzyl-2-(isoquinolin-6-yl)-1-((1R,3R)-3-(methylcarbamoyl)cyclopentyl)-1H-benzo[d]imidazole-6-carboxamide]",fold loss of BMPR2 potency,[1],6.2 fold
"COc1cnc(Nc2cccc(S(N)(=O)=O)c2)nc1N1CCN(c2ccccc2)C(=O)C1 [CDD-1653, 3-((5-Methoxy-4-(3-oxo-4-phenylpiperazin-1-yl)pyrimidin-2-yl)amino)benzenesulfonamide]",Kd,[2],> 3 µM
same,phosphorylation of SMAD1/5 (pSMAD1/5),[3],significantly decreased
same,Kd,[4],> 3 µM
"CNC(=O)[C@@H]1CC[C@@H](n2c(-c3ccc4cnccc4c3)nc3ccc(C(=O)NCc4cccc(C(N)=O)c4)cc32)C1 [CDD-1115, N-(3-Carbamoylbenzyl)-2-(isoquinolin-6-yl)-1-((1R,3R)-3-(methylcarbamoyl)cyclopentyl)-1H-benzo[d]imidazole-6-carboxamide]",IC50,[5],inactive
same,IC50,[6],inactive
same,IC50,[7],inactive
same,selectivity over BMPR2,"[8]; ALK3, text",> 555 fold
same,selectivity,[8]; ALK3 vs BMPR2,>555×
same,selectivity over BMPR2,[9],> 100 fold
same,selectivity over BMPR2,[10],> 100 fold
same,selectivity over BMPR2,"[11]; ALK6, text",> 555 fold
same,selectivity,[11]; ALK6 vs BMPR2,>555×
same,selectivity over BMPR2,"[12]; ALK5, text",> 555 fold
same,selectivity,[12]; ALK5 vs BMPR2,>555×
same,melting temperature (Tm),[13],67.8 °C
same,IC50,[14],> 1 µM
same,selectivity over BMPR2,"[14]; TGFBR2, text",> 555 fold
same,selectivity,[14]; TGFBR2 vs BMPR2,>555×
"Cn1c(-c2ccc3cnccc3c2)nc2ccc(C(=O)NCc3cccc(C(N)=O)c3)cc21 [CDD-1280, N-(3-Carbamoylbenzyl)-2-(isoquinolin-6-yl)-1-methyl-1H-benzo[d]imidazole-6-carboxamide]",fold loss of BMPR2 potency,[1],2.7 fold
"COc1cnc(Nc2cccc(S(N)(=O)=O)c2)nc1N1CCN(c2ccccc2)CC1 [CDD-1496, 3-((5-Methoxy-4-(4-phenylpiperazin-1-yl)pyrimidin-2-yl)amino)benzenesulfonamide]",phosphorylation of SMAD1/5 (pSMAD1/5),[3],significantly decreased
same,fold drop in BMPR2 potency,[1]; compared to parent CDD-1431,2 fold
"CNC(=O)[C@@H]1CC[C@@H](n2c(-c3cccc(Cl)c3)nc3ccc(C(=O)NCc4cccc(C(N)=O)c4)cc32)C1 [CDD-1284, N-(3-Carbamoylbenzyl)-2-(3-chlorophenyl)-1-((1R,3R)-3-(methylcarbamoyl)cyclopentyl)-1H-benzo[d]imidazole-6-carboxamide]",fold loss of BMPR2 potency,[1],160 fold
"COc1cnc(Nc2cccc(S(N)(=O)=O)c2)nc1N1CCNCC1 [CDD-1497, 3-((5-Methoxy-4-(piperazin-1-yl)pyrimidin-2-yl)amino)benzenesulfonamide]",fold drop in BMPR2 potency,[1]; compared to parent CDD-1431,12 fold
"CNC(=O)[C@@H]1CC[C@@H](n2c(-c3cc(Cl)cc(Cl)c3)nc3ccc(C(=O)NCc4cccc(C(N)=O)c4)cc32)C1 [CDD-1285, N-(3-Carbamoylbenzyl)-2-(3,5-dichlorophenyl)-1-((1R,3R)-3-(methylcarba-moyl)cyclopentyl)-1H-benzo[d]imidazole-6-carboxamide]",fold loss of BMPR2 potency,[1],160 fold
"CCOc1cnc(Nc2cccc(S(N)(=O)=O)c2)nc1N1CCN(c2ccccc2)C(=O)C1 [CDD-1703, 3-((5-Ethoxy-4-(3-oxo-4-phenylpiperazin-1-yl)pyrimidin-2-yl)amino)benzenesulfonamide]",fold improved BMPR2 potency,[1]; compared to parent CDD-1431,4 fold
"CNC(=O)c1ccc2nc(-c3ccc4cnccc4c3)n([C@@H]3CC[C@@H](C(=O)NC)C3)c2c1 [CDD-1282, 2-(Isoquinolin-6-yl)-N-methyl-1-((1R,3R)-3-(methylcarbamoyl)cyclopentyl)-1H-benzo[d]imidazole-6-carboxamide]",fold loss of BMPR2 potency,[1],complete loss of potency
"CNC(=O)CCc1ccc(C(=O)NCc2cccc(N3CCN(c4nc(Nc5cccc(S(N)(=O)=O)c5)ncc4OC)CC3)c2)cc1 [CDD-1431, N-(3-(4-(5-Methoxy-2-((3-sulfamoylphenyl)amino)pyrimidin-4-yl)piperazin-1-yl)benzyl)-4-(3-(methylamino)-3-oxopropyl)benzamide]",melting temperature (Tm),[13],66.0 °C
